Measurements taken from ChEMBL document CHEMBL4402599 (J Med Chem, 2020).
Values belong to the compound of their own block, whether it stands above or below them.

Key:
[1] = target: Inositol 1,4,5-trisphosphate-gated calcium channel ITPR1 (Rattus norvegicus) (UniProt P29994); experiment: Agonist activity at rat IP3R1 expressed in HEK cells assessed as increase in calcium release in cytosol by measuring fluorescence signal at 300 uM by Mag-Fluo4 dye based assay relative to control; type: cell-based
Procedure, shortened: (§1)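 HEK-293 cells lacking all three IP3R subtypes (CRISPR), stably transfected with rat IP3R1 (S1 splice site absent), G418-selected monoclonal line. ER loaded with Mag-Fluo-4 AM (20 μM, 1 h, 22 °C), saponin-permeabilized, in Ca2+-free cytosol-like medium, pH 7.0, 220 nM free Ca2+. MgATP 1.5 mM loads stores, CPA 10 μM added, ligand 60 s later. Read-out is fluorescence at 485/520 nm, 20 °C. Release is % of (Ffull − Fempty). Hill fit; 5–11 experiments in duplicate.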

[2] = target: T1, Inositol 1,4,5-trisphosphate-gated calcium channel ITPR1 (Rattus norvegicus, UniProt P29994); experiment: Displacement of [3H]-IP3 from IP3R1 in Wistar rat cerebellar membrane measured after 5 mins by liquid scintillation counting method; type: cell membranes, Cerebellum
[3] = target: Inositol 1,4,5-trisphosphate-gated calcium channel ITPR1 (Rattus norvegicus) (UniProt P29994); experiment: Partial agonist activity at rat IP3R1 expressed in HEK cells assessed as increase in calcium release in cytosol by measuring fluorescence signal by Mag-Fluo4 dye based assay relative to inositol-1,4,5-triphosphate; type: cell-based; procedure, shortened: as §1
[4] = target: Inositol 1,4,5-trisphosphate-gated calcium channel ITPR1 (Rattus norvegicus) (UniProt P29994); experiment: Ratio of EC39 for partial agonist activity at rat IP3R1 expressed in HEK cells assessed as increase in calcium release in cytosol by measuring fluorescence signal by Mag-Fluo4 dye based assay to Kd for binding affinity to IP3R1 in Wistar rat cerebellar membrane; type: cell-based
[5] = target: Inositol 1,4,5-trisphosphate-gated calcium channel ITPR1 (Rattus norvegicus) (UniProt P29994); experiment: Ratio of EC50 for partial agonist activity at rat IP3R1 expressed in HEK cells assessed as increase in calcium release in cytosol by measuring fluorescence signal by Mag-Fluo4 dye based assay to Kd for binding affinity to IP3R1 in Wistar rat cerebellar membrane; type: cell-based
Procedure, shortened: (§2)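 Ratio of EC50 from Mag-Fluo-4 Ca2+ release in permeabilized rat IP3R1-HEK cells to Kd from [3H]-IP3 competition with rat cerebellar membranes. Calculated from the difference of log values (pEC50 − pKd); given as mean with 95% CI.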

[6] = target: T1, Inositol 1,4,5-trisphosphate-gated calcium channel ITPR1; experiment: Partial agonist activity at rat IP3R1 expressed in HEK cells assessed as increase in calcium release in cytosol by measuring fluorescence signal by Mag-Fluo4 dye based assay; type: cell-based; procedure, shortened: as §1
[7] = target: T1, Inositol 1,4,5-trisphosphate-gated calcium channel ITPR1; experiment: Agonist activity at rat IP3R1 expressed in HEK cells assessed as increase in calcium release in cytosol by measuring fluorescence signal by Mag-Fluo4 dye based assay; type: cell-based
[8] = target: Inositol 1,4,5-trisphosphate-gated calcium channel ITPR1 (Rattus norvegicus) (UniProt P29994); experiment: Ratio of EC50 for agonist activity at rat IP3R1 expressed in HEK cells assessed as increase in calcium release in cytosol by measuring fluorescence signal by Mag-Fluo4 dye based assay to Kd for binding affinity to IP3R1 in Wistar rat cerebellar membrane; type: cell-based; procedure, shortened: as §2
[9] = Stability of compound assessed as basic hydrolysis at pH 10 measured after 1 week by H-NMR spectroscopy; type: physicochemical; details: buffer, pH 10, 168 h
Procedure, shortened: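 Kept at pH 10 for one week and checked for degradation.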

[10] = Stability of compound in D2O at pH 7 under room temperature measured after 2 months by H-NMR spectroscopy; type: physicochemical; details: buffer, pH 7, 1461 h
Procedure, shortened: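 Triethylammonium salt left in D2O at pH 7, room temperature; degradation followed over time.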

[11] = Stability of compound assessed as acidic hydrolysis at pH 1 measured after 1 day by H-NMR spectroscopy; type: physicochemical; details: buffer, pH 1, 24 h
Procedure, shortened: (§3)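 Hydrolysis followed after 1 day at pH 1 or at pH 14.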

[12] = target: Inositol 1,4,5-trisphosphate-gated calcium channel ITPR1 (Rattus norvegicus) (UniProt P29994); experiment: Agonist activity at rat IP3R1 expressed in HEK cells assessed as increase in calcium release in cytosol by measuring fluorescence signal by Mag-Fluo4 dye based assay relative to control; type: cell-based; procedure, shortened: as §1
[13] = Stability of compound assessed as basic hydrolysis at pH 14 measured after 1 day by H-NMR spectroscopy; type: physicochemical; details: buffer, pH 14, 24 h; procedure, shortened: as §3
[14] = Drug metabolism assessed as catalytic hydrogenolysis by measuring beta-D-glucopyranosyl 1,3,4-trisphosphate triethylammonium formation by 31P-NMR analysis
[15] = Drug degradation at 4 degree C measured after 3 weeks by 31P-NMR analysis; type: physicochemical; details: read-out: Drug degradation

Sequence of Inositol 1,4,5-trisphosphate-gated calcium channel ITPR1 (Rattus norvegicus) (P29994 whole entry, looked up, canonical isoform): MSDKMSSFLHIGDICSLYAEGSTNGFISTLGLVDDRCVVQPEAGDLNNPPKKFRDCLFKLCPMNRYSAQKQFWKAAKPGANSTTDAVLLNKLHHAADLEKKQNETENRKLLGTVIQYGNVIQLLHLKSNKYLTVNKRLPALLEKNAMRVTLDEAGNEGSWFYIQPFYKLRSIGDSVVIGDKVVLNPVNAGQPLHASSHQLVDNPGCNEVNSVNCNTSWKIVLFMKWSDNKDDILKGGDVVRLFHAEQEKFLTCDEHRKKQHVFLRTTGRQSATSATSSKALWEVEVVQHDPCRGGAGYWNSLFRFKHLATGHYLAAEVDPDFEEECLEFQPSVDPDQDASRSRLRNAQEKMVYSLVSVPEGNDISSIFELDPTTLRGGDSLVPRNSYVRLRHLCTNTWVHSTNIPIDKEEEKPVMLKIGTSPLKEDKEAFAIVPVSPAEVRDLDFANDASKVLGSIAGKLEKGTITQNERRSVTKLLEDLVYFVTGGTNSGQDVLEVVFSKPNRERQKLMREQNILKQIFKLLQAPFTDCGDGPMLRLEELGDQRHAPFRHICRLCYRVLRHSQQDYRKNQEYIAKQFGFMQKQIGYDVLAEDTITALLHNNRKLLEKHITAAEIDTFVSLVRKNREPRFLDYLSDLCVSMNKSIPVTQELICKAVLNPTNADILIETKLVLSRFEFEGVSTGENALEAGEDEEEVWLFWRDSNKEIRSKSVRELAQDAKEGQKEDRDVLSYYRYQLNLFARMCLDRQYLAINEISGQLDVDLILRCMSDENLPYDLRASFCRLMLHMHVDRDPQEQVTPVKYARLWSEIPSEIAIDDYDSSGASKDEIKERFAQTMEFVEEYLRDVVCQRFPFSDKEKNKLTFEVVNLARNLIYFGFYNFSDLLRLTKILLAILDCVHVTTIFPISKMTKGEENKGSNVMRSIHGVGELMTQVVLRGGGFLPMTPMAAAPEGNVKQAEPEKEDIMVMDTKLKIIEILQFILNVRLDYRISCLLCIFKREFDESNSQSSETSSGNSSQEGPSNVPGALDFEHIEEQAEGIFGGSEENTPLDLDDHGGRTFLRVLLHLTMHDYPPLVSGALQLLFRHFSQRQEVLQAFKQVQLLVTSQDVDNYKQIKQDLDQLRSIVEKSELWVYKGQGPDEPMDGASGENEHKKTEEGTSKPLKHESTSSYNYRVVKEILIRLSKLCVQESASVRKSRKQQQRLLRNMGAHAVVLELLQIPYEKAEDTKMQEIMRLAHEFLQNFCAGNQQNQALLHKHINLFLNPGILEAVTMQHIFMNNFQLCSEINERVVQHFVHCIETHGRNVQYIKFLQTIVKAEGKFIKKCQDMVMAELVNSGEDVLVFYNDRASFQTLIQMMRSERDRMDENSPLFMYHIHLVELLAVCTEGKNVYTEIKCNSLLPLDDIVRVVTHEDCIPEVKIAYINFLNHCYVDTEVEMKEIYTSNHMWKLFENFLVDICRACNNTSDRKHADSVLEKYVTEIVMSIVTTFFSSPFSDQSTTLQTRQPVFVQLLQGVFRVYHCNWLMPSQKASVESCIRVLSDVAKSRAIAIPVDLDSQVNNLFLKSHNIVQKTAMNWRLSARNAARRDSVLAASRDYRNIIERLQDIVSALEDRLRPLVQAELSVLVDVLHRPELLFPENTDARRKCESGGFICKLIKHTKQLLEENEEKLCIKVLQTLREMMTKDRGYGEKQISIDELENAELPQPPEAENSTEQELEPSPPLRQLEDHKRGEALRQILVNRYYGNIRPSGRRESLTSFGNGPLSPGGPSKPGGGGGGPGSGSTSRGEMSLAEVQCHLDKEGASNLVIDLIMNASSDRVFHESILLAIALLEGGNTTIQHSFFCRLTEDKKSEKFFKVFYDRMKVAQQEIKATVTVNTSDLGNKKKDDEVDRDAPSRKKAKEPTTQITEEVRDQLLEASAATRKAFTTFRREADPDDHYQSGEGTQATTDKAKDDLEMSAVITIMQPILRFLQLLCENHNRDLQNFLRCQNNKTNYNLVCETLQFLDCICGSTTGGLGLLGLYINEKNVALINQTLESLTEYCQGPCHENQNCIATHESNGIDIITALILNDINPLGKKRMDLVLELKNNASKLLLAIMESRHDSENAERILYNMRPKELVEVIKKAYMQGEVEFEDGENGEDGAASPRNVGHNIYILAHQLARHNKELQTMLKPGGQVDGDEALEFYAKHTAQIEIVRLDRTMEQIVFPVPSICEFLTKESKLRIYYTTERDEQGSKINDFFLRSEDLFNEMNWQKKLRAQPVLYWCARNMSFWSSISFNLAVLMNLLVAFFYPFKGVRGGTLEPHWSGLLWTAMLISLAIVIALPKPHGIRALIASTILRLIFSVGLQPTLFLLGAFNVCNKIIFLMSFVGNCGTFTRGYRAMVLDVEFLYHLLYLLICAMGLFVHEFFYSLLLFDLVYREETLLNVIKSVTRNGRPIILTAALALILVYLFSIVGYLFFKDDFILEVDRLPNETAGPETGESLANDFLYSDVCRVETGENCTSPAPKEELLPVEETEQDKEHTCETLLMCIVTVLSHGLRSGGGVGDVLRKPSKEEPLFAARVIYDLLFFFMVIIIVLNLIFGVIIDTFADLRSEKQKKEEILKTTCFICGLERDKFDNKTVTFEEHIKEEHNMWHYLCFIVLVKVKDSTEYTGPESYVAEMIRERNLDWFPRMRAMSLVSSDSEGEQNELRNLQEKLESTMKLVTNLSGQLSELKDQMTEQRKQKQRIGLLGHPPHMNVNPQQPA

Activity [1]: 5.9%
SMILES: CO[C@H]1O[C@H](COP(=O)(O)O)[C@@H](OP(=O)(O)O)[C@H](O)[C@H]1OP(=O)(O)O

Activity [1]: 4.3%
SMILES: CO[C@H]1O[C@H](COP(=O)(O)O)[C@@H](O)[C@H](OP(=O)(O)O)[C@H]1OP(=O)(O)O

Kd [2]: 549 nM
Activity [3]: 53.1%
Ratio [4]: 462
Ratio [5]: 191
EC50 [6]: 104000 nM
SMILES: CO[C@@H]1O[C@@H](COP(=O)(O)O)[C@H](OP(=O)(O)O)[C@@H](O)[C@@H]1OP(=O)(O)O

Kd [2]: 1.4 nM
EC50 [7]: 24 nM
Ratio [8]: 17
SMILES: Nc1ncnc2c1ncn2[C@@H]1O[C@H](CO)[C@@H](O[C@H]2O[C@H](CO)[C@@H](OP(=O)(O)O)[C@H](OP(=O)(O)O)[C@H]2O)[C@H]1OP(=O)(O)O [ADENOPHOSTIN A]

Kd [2]: 129 nM
Stability [9]: Stable
Stability [10]: Stable
EC50 [7]: 2960 nM
Stability [11]: Unstable
Ratio [8]: 23
Activity [12]: 78.8%
Stability [13]: Unstable
SMILES: CCN(CC)CC.CCN(CC)CC.CCN(CC)CC.O=P(O)(O)O[C@H]1O[C@H](CO)[C@@H](OP(=O)(O)O)[C@H](OP(=O)(O)O)[C@H]1O

Kd [2]: 1230 nM
Activity [3]: 56.2%
Ratio [4]: 132
Ratio [5]: 71
EC50 [6]: 87700 nM
SMILES: CO[C@@H]1O[C@@H](COP(=O)(O)O)[C@H](O)[C@@H](OP(=O)(O)O)[C@@H]1OP(=O)(O)O

Kd [2]: 11.2 nM
Stability [9]: Stable
Stability [10]: Stable
EC50 [7]: 80 nM
Stability [11]: Unstable
Ratio [8]: 7
Activity [12]: 75.2%
Stability [13]: Unstable
SMILES: CCN(CC)CC.CCN(CC)CC.CCN(CC)CC.O=P(O)(O)O[C@@H]1O[C@H](CO)[C@@H](OP(=O)(O)O)[C@H](OP(=O)(O)O)[C@H]1O

degraded at 504 h [15]: 30%
SMILES: O=P(OCc1ccccc1)(OCc1ccccc1)O[C@@H]1O[C@H](COCc2ccccc2)[C@@H](OP(=O)(OCc2ccccc2)OCc2ccccc2)[C@H](OP(=O)(OCc2ccccc2)OCc2ccccc2)[C@H]1OCc1ccccc1
Drug metabolism [14]: Metabolite detected
